Measurements published in ChEMBL document CHEMBL2040797, “Synthesis of benzimidazoles bearing oxadiazole nucleus as anticancer agents” (2012).

Columns and labels:
Format in all cases: functional
[1] = system: SW-620; assay: Cytotoxicity against human SW620 cells after 48 hrs by sulforhodamine B assay; settings: SW-620, 48 h
Outline: (§1)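 NCI 60-panel screen. Cells were grown in RPMI 1640 with 5% FBS and L-glutamine and plated at 5000–40,000 cells/well according to doubling time. They were preincubated 24 h at 37 °C, 5% CO2, then exposed 48 h to five 10-fold dilutions. Adherent cells were fixed with cold TCA, final 10%; suspension cells were fixed after settling. Cells were stained with 0.4% SRB and read at 515 nm. Tz/C/Ti growth curves gave GI50, TGI and LC50.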

[2] = system: Malme-3M; assay: Growth inhibition of human MALME-3M cells at 10 uM after 48 hrs by sulforhodamine B assay; settings: read-out: GI
Outline: (§2)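 NCI one-dose primary screen at 10 (printed mM) across the 60-line panel. Cells in RPMI 1640 with 5% FBS and 2 mM L-glutamine, plated at 5000–40,000 cells/well and incubated 24 h before dosing. Exposure 48 h at 37 °C, 5% CO2. Adherent cells were fixed with cold TCA, suspension cells fixed after settling. SRB stain, absorbance 515 nm. Reported as percent growth of treated cells relative to control.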

[3] = system: LOX IMVI; assay: Growth inhibition of human LOXIMVI cells at 10 uM after 48 hrs by sulforhodamine B assay; settings: read-out: GI; outline: as §2
[4] = system: BT-549; assay: Cytotoxicity against human BT549 cells after 48 hrs by sulforhodamine B assay; settings: BT-549, 48 h; outline: as §1
[5] = system: UACC-62; assay: Cytotoxicity against human UACC62 cells after 48 hrs by sulforhodamine B assay; settings: UACC-62, 48 h
Outline: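 NCI 60 panel five-dose screen. Cells in RPMI 1640 with 5% FBS and 2 mM L-glutamine, plated at 5000–40,000 cells/well and preincubated 24 h. Compounds were tested at five 10-fold concentrations (0.01–100) for 48 h at 37 °C, 5% CO2. Cells were fixed with TCA and stained with SRB, absorbance 515 nm. GI50, TGI and LC50 were taken from % growth curves against time-zero and control.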

[6] = system: HOP-62; assay: Growth inhibition of human HOP62 cells at 10 uM after 48 hrs by sulforhodamine B assay; settings: HOP-62, 48 h, read-out: GI; outline: as §2
[7] = system: OVCAR-8; assay: Cytotoxicity against human OVCAR8 cells after 48 hrs by sulforhodamine B assay; settings: OVCAR-8, 48 h; outline: as §1
[8] = system: MDA-MB-435; assay: Growth inhibition of human MDA-MB-435 cells at 10 uM after 48 hrs by sulforhodamine B assay; settings: MDA-MB-435, 48 h, read-out: GI; outline: as §2
[9] = system: A549; assay: Growth inhibition of human A549 cells at 10 uM after 48 hrs by sulforhodamine B assay; settings: A549, 48 h, read-out: GI; outline: as §2
[10] = system: IGROV-1; assay: Cytotoxicity against human IGROV1 cells after 48 hrs by sulforhodamine B assay; settings: IGROV-1, 48 h; outline: as §1
[11] = system: LOX IMVI; assay: Cytotoxicity against human LOXIMVI cells after 48 hrs by sulforhodamine B assay; outline: as §1
[12] = system: HCT-116; assay: Cytotoxicity against human HCT116 cells after 48 hrs by sulforhodamine B assay; settings: HCT-116, 48 h; outline: as §1
[13] = system: SN12C; assay: Cytotoxicity against human SN12C cells after 48 hrs by sulforhodamine B assay; outline: as §1
[14] = system: ACHN; assay: Cytotoxicity against human ACHN cells after 48 hrs by sulforhodamine B assay; outline: as §1
[15] = system: NCI-H460; assay: Cytotoxicity against human NCI-H460 cells after 48 hrs by sulforhodamine B assay; settings: NCI-H460, 48 h; outline: as §1
[16] = system: NCI-H460; assay: Growth inhibition of human NCI-H460 cells at 10 uM after 48 hrs by sulforhodamine B assay; settings: NCI-H460, 48 h, read-out: GI; outline: as §2
[17] = system: M14; assay: Growth inhibition of human M14 cells at 10 uM after 48 hrs by sulforhodamine B assay; settings: M14, 48 h, read-out: GI; outline: as §2
[18] = system: DU-145; assay: Cytotoxicity against human DU145 cells after 48 hrs by sulforhodamine B assay; settings: DU-145, 48 h; outline: as §1
[19] = system: UACC-62; assay: Growth inhibition of human UACC62 cells at 10 uM after 48 hrs by sulforhodamine B assay; settings: UACC-62, 48 h, read-out: GI
Outline: (§3)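 NCI-60 single-dose screen. Cells grown in RPMI 1640 with 5% FBS and L-glutamine, plated at 5000–40,000 cells/well by doubling time, and preincubated 24 h at 37 °C, 5% CO2. Compound stocks in DMSO, added at one concentration, then incubated 48 h. Adherent cells fixed with cold TCA (10% final), stained with 0.4% SRB, dye solubilized in 10 mM Tris base, A515 read. Reported as percent growth relative to untreated control.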

[20] = system: SF-268; assay: Growth inhibition of human SF268 cells at 10 uM after 48 hrs by sulforhodamine B assay; settings: SF-268, 48 h, read-out: GI; outline: as §2
[21] = system: SNB-75; assay: Cytotoxicity against human SNB75 cells after 48 hrs by sulforhodamine B assay; settings: SNB-75, 48 h; outline: as §1
[22] = system: SNB-19; assay: Growth inhibition of human SNB19 cells at 10 uM after 48 hrs by sulforhodamine B assay; settings: SNB-19, 48 h, read-out: GI; outline: as §3
[23] = system: MDA-MB-435; assay: Cytotoxicity against human MDA-MB-435 cells after 48 hrs by sulforhodamine B assay; settings: MDA-MB-435, 48 h; outline: as §1
[24] = system: OVCAR-4; assay: Growth inhibition of human OVCAR4 cells at 10 uM after 48 hrs by sulforhodamine B assay; settings: OVCAR-4, 48 h, read-out: GI; outline: as §2
[25] = system: HCT-15; assay: Cytotoxicity against human HCT15 cells after 48 hrs by sulforhodamine B assay; settings: HCT-15, 48 h; outline: as §1
[26] = system: PC-3; assay: Cytotoxicity against human PC3 cells after 48 hrs by sulforhodamine B assay; settings: PC-3, 48 h; outline: as §1
[27] = Cytotoxicity against human Hs 578T cells after 48 hrs by sulforhodamine B assay; outline: as §1
[28] = system: SF-539; assay: Cytotoxicity against human SF539 cells after 48 hrs by sulforhodamine B assay; settings: SF-539, 48 h; outline: as §1
[29] = read-out: LC50 (the source's name)

O=C(CCc1nnc(-c2ccc(Cl)cc2Cl)o1)c1nc2ccccc2[nH]1
GI50 [1]: 3.46 µM | TGI [1]: 16.3 µM | CC50 [1, 29]: 74.3 µM | inhibition of growth at 10 µM [2]: 20.7% | inhibition of growth at 10 µM [3]: 44.9% | GI50 [4]: 7.54 µM | TGI [4]: 92.5 µM | CC50 [4, 29]: 100 µM | GI50 [5]: 3.34 µM | TGI [5]: 27.8 µM | CC50 [5, 29]: 100 µM | inhibition of growth at 10 µM [6]: 28.4% | GI50 [7]: 9.26 µM | TGI [7]: 100 µM | CC50 [7, 29]: 100 µM | inhibition of growth at 10 µM [8]: 101% | inhibition of growth at 10 µM [9]: 30.3% | GI50 [10]: 5.26 µM | TGI [10]: 39.1 µM | CC50 [10, 29]: 100 µM | GI50 [11]: 4.03 µM | TGI [11]: 39.8 µM | CC50 [11, 29]: 100 µM | GI50 [12]: 3.33 µM | TGI [12]: 13.5 µM | CC50 [12, 29]: 52.5 µM | GI50 [13]: 6.22 µM | TGI [13]: 56.9 µM | CC50 [13, 29]: 100 µM | GI50 [14]: 11.9 µM | TGI [14]: 100 µM | CC50 [14, 29]: 100 µM | GI50 [15]: 4.99 µM | TGI [15]: 28.6 µM | CC50 [15, 29]: 100 µM | inhibition of growth at 10 µM [16]: 22.7% | inhibition of growth at 10 µM [17]: 44.2% | GI50 [18]: 17.8 µM | TGI [18]: 100 µM | CC50 [18, 29]: 100 µM | inhibition of growth at 10 µM [19]: 57.7% | inhibition of growth at 10 µM [20]: 31.9% | GI50 [21]: 18.7 µM | CC50 [21, 29]: 100 µM | inhibition of growth at 10 µM [22]: 24.9% | GI50 [23]: 2 µM | TGI [23]: 4.77 µM | CC50 [23, 29]: 100 µM | inhibition of growth at 10 µM [24]: 41.2% | GI50 [25]: 5.13 µM | TGI [25]: 48.6 µM | CC50 [25, 29]: 100 µM | GI50 [26]: 3.71 µM | TGI [26]: 100 µM | CC50 [26, 29]: 100 µM | GI50 [27]: 9.71 µM | TGI [27]: 93.9 µM | CC50 [27, 29]: 100 µM | GI50 [28]: 10.5 µM | TGI [28]: 39.6 µM | CC50 [28, 29]: 100 µM
